From ChEMBL document CHEMBL4371041, “Synthesis and evaluation of thieno[3,2-d]pyrimidine derivatives as novel FMS inhibitors” (Bioorg Med Chem Lett, 2019)

Key:
[1] = biological target: Tyrosine-protein kinase Lck (Homo sapiens) (UniProt P06239); assay: Inhibition of recombinant human full-length N-terminal His6-tagged LCK expressed in baculovirus infected Sf21 insect cells at 1 uM in presence of [gamma-33P]-ATP or [gamma-32P]-ATP relative to control
[2] = biological target: Hepatocyte growth factor receptor (Homo sapiens) (UniProt P08581); assay: Inhibition of recombinant human N-terminal His6-tagged Met (974 to end residues) expressed in baculovirus infected Sf21 insect cells at 1 uM using KKKSPGEYVNIEFG as substrate in presence of [gamma-33P]-ATP or [gamma-32P]-ATP relative to control
Sequence of Hepatocyte growth factor receptor (Homo sapiens) (P08581 whole entry): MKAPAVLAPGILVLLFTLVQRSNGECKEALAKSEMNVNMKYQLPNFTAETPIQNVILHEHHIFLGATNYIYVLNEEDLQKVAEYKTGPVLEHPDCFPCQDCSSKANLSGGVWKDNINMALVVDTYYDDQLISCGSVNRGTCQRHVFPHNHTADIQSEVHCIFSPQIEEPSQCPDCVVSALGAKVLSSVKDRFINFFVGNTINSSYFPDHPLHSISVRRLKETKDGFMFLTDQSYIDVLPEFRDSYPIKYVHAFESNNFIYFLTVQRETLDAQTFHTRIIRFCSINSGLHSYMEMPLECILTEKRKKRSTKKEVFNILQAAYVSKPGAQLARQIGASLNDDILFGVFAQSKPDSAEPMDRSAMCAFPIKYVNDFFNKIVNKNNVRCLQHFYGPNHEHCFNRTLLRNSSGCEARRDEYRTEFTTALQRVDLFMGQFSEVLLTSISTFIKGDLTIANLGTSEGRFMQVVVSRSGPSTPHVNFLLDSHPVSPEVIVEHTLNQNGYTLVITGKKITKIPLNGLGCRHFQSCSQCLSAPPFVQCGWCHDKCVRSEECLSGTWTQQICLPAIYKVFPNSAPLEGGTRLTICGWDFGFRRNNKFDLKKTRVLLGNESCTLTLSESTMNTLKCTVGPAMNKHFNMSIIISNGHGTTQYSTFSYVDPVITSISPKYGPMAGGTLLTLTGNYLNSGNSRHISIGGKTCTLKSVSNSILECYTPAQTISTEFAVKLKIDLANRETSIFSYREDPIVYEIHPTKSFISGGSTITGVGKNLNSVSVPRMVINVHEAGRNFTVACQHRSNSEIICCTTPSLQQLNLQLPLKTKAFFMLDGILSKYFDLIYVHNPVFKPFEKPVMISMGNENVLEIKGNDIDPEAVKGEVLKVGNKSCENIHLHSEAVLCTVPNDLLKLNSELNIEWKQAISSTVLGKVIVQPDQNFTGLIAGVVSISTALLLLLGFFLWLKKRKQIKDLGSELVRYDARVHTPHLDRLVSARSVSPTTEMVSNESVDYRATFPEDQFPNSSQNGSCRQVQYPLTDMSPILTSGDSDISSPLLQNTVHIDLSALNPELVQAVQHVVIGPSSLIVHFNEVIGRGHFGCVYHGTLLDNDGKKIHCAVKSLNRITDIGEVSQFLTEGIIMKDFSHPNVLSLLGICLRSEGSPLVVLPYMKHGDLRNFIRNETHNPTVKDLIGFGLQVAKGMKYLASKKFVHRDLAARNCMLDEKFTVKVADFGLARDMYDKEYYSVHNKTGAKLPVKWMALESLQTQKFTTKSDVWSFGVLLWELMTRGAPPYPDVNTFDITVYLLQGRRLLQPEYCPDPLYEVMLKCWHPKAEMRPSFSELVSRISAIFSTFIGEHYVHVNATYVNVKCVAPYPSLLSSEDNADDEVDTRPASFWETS

[3] = biological target: T1, Vascular endothelial growth factor receptor 2 (Homo sapiens, UniProt P35968); assay: Inhibition of recombinant human N-terminal His6-tagged KDR (790 to end residues) expressed in baculovirus infected Sf21 insect cells using MBP as substrate in presence of [gamma-33P]-ATP or [gamma-32P]-ATP
T1 sequence (P35968 whole entry): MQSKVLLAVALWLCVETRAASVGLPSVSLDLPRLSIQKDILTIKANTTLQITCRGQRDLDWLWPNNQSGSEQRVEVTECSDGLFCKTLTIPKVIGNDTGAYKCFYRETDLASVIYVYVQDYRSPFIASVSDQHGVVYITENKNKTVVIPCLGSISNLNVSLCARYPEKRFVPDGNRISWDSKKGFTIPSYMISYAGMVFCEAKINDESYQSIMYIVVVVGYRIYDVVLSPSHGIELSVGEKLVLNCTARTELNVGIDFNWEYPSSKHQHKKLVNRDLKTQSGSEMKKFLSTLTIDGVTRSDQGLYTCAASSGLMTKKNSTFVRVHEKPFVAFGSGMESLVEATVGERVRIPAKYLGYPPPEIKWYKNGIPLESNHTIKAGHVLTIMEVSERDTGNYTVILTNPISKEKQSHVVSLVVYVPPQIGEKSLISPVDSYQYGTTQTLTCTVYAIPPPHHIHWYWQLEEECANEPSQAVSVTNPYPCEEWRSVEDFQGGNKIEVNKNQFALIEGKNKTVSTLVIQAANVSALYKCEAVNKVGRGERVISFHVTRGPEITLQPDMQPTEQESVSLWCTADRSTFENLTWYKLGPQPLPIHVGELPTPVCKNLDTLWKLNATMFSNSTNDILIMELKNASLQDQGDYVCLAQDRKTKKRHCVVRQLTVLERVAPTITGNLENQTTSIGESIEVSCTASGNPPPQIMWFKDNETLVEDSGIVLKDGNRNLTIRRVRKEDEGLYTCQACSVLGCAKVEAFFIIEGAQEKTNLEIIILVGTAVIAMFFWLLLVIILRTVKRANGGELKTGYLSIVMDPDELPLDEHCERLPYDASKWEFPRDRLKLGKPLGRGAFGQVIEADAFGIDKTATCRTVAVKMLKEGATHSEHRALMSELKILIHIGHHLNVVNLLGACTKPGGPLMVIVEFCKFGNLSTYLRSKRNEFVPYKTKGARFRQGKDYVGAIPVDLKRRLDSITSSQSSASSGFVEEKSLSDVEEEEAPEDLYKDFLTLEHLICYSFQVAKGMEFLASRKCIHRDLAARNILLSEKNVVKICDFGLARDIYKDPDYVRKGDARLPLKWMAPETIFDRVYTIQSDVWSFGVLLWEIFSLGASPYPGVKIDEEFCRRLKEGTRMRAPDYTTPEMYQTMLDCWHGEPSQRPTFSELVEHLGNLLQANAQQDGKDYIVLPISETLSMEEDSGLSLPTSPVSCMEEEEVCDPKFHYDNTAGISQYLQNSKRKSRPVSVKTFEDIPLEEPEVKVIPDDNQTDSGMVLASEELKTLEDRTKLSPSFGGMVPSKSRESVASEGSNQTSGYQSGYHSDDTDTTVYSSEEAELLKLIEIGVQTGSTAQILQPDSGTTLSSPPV
Procedure, shortened: (§1)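 Kinase panel of twenty-eight enzymes; IC50 values determined with ATP at the respective Km of each kinase.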

[4] = biological target: Cytochrome P450 2C9 (Homo sapiens, UniProt P11712); assay: Inhibition of CYP2C9 in human liver microsomes by LC-MS/MS analysis; assay type: ADME
Procedure, shortened: (§2)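 Reversible CYP inhibition measured in human liver microsomes; metabolite formation quantified by LC/MS/MS.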

[5] = biological target: Discoidin domain-containing receptor 2 (Homo sapiens, UniProt Q16832); assay: Inhibition of recombinant human N-terminal His6-tagged DDR2 (467 to end residues) expressed in baculovirus infected Sf21 insect cells using Axltide as substrate in presence of [gamma-33P]-ATP or [gamma-32P]-ATP; procedure, shortened: as §1
[6] = tested on: MDA-MB-231; assay: Synergistic growth inhibition of human MDA-MB-231 cells assessed as combination index at 5 uM after 24 hrs in presence of paclitaxel by MTS assay; assay type: functional
Procedure, shortened: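 MDA-MB-231 human breast adenocarcinoma cells were treated with the test agent, paclitaxel, or both together, and cell growth inhibition was measured. Synergy was expressed as a combination index (CI) calculated from the growth-inhibition data.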

[7] = tested on: MDA-MB-231; assay: Inhibition of paclitaxel-induced FMS expression in human MDA-MB-231 cells by Western blot analysis; assay type: functional, cell-based
[8] = biological target: Ribosomal protein S6 kinase alpha-1 (Homo sapiens) (UniProt Q15418); assay: Inhibition of RSK1 (unknown origin) at 1 uM in presence of [gamma-33P]-ATP or [gamma-32P]-ATP relative to control
[9] = Half life in CD-1 mouse at 3 mg/kg, iv; assay type: ADME, organism-based; conditions: in vivo
[10] = biological target: High affinity nerve growth factor receptor (Homo sapiens) (UniProt P04629); assay: Inhibition of recombinant human N-terminal His6-tagged TrkA (440 to end residues) expressed in baculovirus infected Sf21 insect cells at 1 uM using KKKSPGEYVNIEFG as substrate in presence of [gamma-33P]-ATP or [gamma-32P]-ATP relative to control
[11] = biological target: Tyrosine-protein kinase FRK (Homo sapiens) (UniProt P42685); assay: Inhibition of recombinant human N-terminal His6-tagged PTK5 (218 to end residues) expressed in baculovirus infected Sf21 insect cells at 1 uM using JAK3tide as substrate in presence of [gamma-33P]-ATP or [gamma-32P]-ATP relative to control
[12] = Stability in human hepatocytes assessed as parent compound remaining measured after 60 mins; assay type: ADME, cell-based, Hepatocyte; conditions: read-out: Stability
[13] = Cmax in CD-1 mouse at 10 mg/kg, po; assay type: ADME, organism-based; design: dose 10 mg/kg, route oral; conditions: in vivo
[14] = biological target: Angiopoietin-1 receptor (Homo sapiens, UniProt Q02763); assay: Inhibition of recombinant human N-terminal His6-tagged Tie2 (771 to end residues) expressed in baculovirus infected Sf21 insect cells using Poly (Glu4-Tyr) (4:1) as substrate in presence of [gamma-33P]-ATP or [gamma-32P]-ATP
[15] = Tmax in CD-1 mouse at 10 mg/kg, po; assay type: ADME, organism-based; conditions: in vivo
[16] = biological target: Cytochrome P450 2D6 (Homo sapiens, UniProt P10635); assay: Inhibition of CYP2D6 in human liver microsomes by LC-MS/MS analysis; assay type: ADME; procedure, shortened: as §2
[17] = tested on: NFS-60; assay: Growth inhibition of mouse NFS60 cells after 72 hrs by CellTiter96 AQueous one solution cell proliferation assay; assay type: functional; conditions: NFS-60, 72 h
[18] = biological target: Discoidin domain-containing receptor 2 (Homo sapiens) (UniProt Q16832); assay: Inhibition of recombinant human N-terminal His6-tagged DDR2 (467 to end residues) expressed in baculovirus infected Sf21 insect cells at 1 uM using Axltide as substrate in presence of [gamma-33P]-ATP or [gamma-32P]-ATP relative to control
[19] = biological target: Maternal embryonic leucine zipper kinase (Homo sapiens, UniProt Q14680); assay: Inhibition of recombinant human N-terminal GST-tagged MELK (1 to 340 residues) expressed in baculovirus infected Sf21 insect cells at 1 uM using KKLNRTLSFAEPG as substrate in presence of [gamma-33P]-ATP or [gamma-32P]-ATP relative to control
[20] = biological target: Cytochrome P450 1A2 (Homo sapiens, UniProt P05177); assay: Inhibition of CYP1A2 in human liver microsomes by LC-MS/MS analysis; assay type: ADME; procedure, shortened: as §2
Sequence of Cytochrome P450 1A2 (P05177 whole entry): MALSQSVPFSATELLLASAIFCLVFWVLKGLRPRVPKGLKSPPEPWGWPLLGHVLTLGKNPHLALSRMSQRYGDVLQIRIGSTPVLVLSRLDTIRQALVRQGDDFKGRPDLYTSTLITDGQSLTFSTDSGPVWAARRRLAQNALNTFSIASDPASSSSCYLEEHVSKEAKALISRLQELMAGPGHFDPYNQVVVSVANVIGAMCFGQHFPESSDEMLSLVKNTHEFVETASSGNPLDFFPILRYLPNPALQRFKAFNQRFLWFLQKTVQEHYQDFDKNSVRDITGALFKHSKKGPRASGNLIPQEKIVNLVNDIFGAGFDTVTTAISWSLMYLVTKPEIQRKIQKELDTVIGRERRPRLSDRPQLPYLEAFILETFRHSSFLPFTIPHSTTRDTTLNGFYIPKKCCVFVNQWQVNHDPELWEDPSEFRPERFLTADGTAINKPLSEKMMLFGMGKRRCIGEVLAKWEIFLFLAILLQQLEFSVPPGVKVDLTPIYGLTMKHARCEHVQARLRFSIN

[21] = biological target: T1, Vascular endothelial growth factor receptor 2; assay: Inhibition of recombinant human N-terminal His6-tagged KDR (790 to end residues) expressed in baculovirus infected Sf21 insect cells at 1 uM using MBP as substrate in presence of [gamma-33P]-ATP or [gamma-32P]-ATP relative to control
[22] = biological target: T2, Fibroblast growth factor receptor 1 (Homo sapiens, UniProt P11362); assay: Inhibition of recombinant human N-terminal GST-tagged FGFR1 (456 to 765 residues) expressed in baculovirus infected Sf21 insect cells using IGF-IRtide (12-527) as substrate in presence of [gamma-33P]-ATP or [gamma-32P]-ATP; procedure, shortened: as §1
Target sequence in this assay (P11362 whole entry, the tested form may be a part): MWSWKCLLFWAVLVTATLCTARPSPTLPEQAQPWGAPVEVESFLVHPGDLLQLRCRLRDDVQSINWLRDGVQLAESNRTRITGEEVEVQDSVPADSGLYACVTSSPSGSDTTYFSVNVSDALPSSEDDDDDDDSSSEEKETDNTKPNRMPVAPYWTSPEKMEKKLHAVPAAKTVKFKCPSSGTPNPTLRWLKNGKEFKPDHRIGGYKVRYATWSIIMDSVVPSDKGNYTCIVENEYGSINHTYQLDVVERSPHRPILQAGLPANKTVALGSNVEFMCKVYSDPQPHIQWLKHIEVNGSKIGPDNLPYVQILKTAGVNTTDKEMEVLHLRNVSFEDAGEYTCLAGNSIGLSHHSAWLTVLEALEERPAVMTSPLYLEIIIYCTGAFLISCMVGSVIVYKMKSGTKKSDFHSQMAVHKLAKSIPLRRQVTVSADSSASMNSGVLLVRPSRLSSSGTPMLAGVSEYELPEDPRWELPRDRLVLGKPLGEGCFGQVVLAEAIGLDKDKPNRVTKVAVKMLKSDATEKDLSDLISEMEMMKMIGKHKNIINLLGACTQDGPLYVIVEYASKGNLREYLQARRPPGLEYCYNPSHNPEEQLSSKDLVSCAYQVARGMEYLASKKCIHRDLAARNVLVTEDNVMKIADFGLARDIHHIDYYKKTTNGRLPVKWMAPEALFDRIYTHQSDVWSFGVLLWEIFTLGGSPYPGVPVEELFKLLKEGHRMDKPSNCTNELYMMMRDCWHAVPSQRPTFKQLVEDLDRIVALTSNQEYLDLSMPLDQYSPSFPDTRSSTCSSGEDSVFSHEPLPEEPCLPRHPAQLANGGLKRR

[23] = Cmax in CD-1 mouse at 3 mg/kg, iv; assay type: ADME, organism-based; design: dose 3 mg/kg, route intravenous; conditions: in vivo
[24] = biological target: T2, Fibroblast growth factor receptor 1; assay: Inhibition of recombinant human N-terminal GST-tagged FGFR1 (456 to 765 residues) expressed in baculovirus infected Sf21 insect cells at 1 uM using IGF-IRtide (12-527) as substrate in presence of [gamma-33P]-ATP or [gamma-32P]-ATP relative to control
[25] = Oral bioavailability in CD-1 mouse at 10 mg/kg; assay type: ADME, organism-based; conditions: in vivo
[26] = biological target: Mast/stem cell growth factor receptor Kit (Homo sapiens) (UniProt P10721); assay: Inhibition of recombinant human N-terminal GST-tagged c-Kit (544 to end residues) expressed in baculovirus infected Sf21 insect cells at 1 uM using Poly (Glu4-Tyr) (4:1) as substrate in presence of [gamma-33P]-ATP or [gamma-32P]-ATP relative to control
Sequence of Mast/stem cell growth factor receptor Kit (Homo sapiens) (P10721 whole entry): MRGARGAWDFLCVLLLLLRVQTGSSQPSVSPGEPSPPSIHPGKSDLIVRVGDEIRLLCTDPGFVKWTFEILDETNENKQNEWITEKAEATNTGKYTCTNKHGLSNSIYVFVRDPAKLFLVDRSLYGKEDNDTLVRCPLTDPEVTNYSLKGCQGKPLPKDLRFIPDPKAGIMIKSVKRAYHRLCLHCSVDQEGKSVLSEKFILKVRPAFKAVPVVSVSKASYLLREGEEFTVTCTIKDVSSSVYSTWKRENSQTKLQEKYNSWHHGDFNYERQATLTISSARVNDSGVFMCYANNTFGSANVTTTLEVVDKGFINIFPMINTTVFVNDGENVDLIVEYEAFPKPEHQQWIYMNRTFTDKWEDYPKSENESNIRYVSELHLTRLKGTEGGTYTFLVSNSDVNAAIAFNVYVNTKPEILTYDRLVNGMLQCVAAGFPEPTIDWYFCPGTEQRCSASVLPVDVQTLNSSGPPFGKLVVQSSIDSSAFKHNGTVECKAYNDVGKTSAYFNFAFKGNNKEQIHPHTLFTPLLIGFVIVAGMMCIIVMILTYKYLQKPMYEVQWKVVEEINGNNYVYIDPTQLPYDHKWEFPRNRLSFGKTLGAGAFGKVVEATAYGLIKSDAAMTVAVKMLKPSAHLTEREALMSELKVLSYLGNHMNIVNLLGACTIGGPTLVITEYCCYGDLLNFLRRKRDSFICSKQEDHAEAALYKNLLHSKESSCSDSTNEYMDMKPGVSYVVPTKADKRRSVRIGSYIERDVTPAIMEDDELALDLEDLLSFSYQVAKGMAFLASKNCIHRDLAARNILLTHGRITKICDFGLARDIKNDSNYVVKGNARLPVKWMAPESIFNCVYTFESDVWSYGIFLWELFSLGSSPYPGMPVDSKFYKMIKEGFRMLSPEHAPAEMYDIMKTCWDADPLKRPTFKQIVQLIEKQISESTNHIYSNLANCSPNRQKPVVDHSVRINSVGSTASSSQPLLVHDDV

[27] = biological target: Cytochrome P450 2C19 (Homo sapiens, UniProt P33261); assay: Inhibition of CYP2C19 in human liver microsomes by LC-MS/MS analysis; assay type: ADME; procedure, shortened: as §2

Compound: Cc1cccc(Cn2nc(C)c3c(NC(=O)c4csc5c(N)ncnc45)cccc32)n1
- inhibition [1]: 20%
- inhibition [2]: -9%
- IC50 [3]: 527 nM
- IC50 [4]: > 20000 nM
- IC50 [5]: 64 nM
- CI [6]: <0.1
- inhibition [7]: Dose-dependent effect
- inhibition [8]: 14%
- half-life [9]: 1.6 h
- inhibition [10]: 27%
- inhibition [11]: 19%
- remaining at 1 h [12]: 87%
- Cmax [13]: 900 ng/mL
- IC50 [14]: 208 nM
- Tmax [15]: 2 h
- IC50 [16]: > 20000 nM
- GI50 [17]: 80 nM
- inhibition [18]: > 60%
- inhibition [19]: > 60%
- IC50 [20]: > 20000 nM
- inhibition [21]: > 60%
- IC50 [22]: 145 nM
- Cmax [23]: 2550 ng/mL
- inhibition [24]: > 60%
- bioavailability [25]: 36%
- inhibition [26]: 27%
- IC50 [27]: > 20000 nM
